Screens as filed in PubChem.
Many of the other results were omitted from the sample, so hits are more common in it than they were.
CHOP inh: inhibitors of CHOP induction in ER stress response. CHO-K1 CHOP-promoter luciferase, tunicamycin-induced, 15-18 h. inhibition, % at 10 µM. 220,000 tested, 3.8% active;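 active = compounds that reduced the stress-induced luciferase reporter signal by more than about 70% of percent inhibition, limit read from the data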;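 also: 0% = tunicamycin plus vehicle and 100% = wells without tunicamycin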
Cardio protect: myocardial damage modulation in H9c2 cells | protection from H2O2 cell death, % at 20 µM | H9c2 cardiomyocytes, H2O2 injury protection, ATPLite, 2 h | 360,000 tested, 0.63% active;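 active = compounds giving at least 50% protection of heart cells from peroxide-induced death in the single-dose screen, raw or plate-pattern-corrected value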;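 also: 0% = DMSO wells with peroxide and 100% = DMSO wells without peroxide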
XBP1 UPR activ: adaptive UPR (XBP1) activation; CHO-XBP1 luciferase reporter, IRE1-XBP1 UPR activation, luminescence; percent of tunicamycin response, DMSO as zero; activation, % at 20 µM; 330,000 tested, 0.33% active;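 active = versus positive control, 20 µM dose yields 30% or more activation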;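 also: 100% = tunicamycin at 10 µg/mL and 0% = DMSO only wells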
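Signal: luciferase luminescence; Assay system: CHO-XBP1 luciferase reporter cells; Amount: one thousand reporter cells per well; Dosing: 20 µM single concentration, DMSO 1%; Benchmarks: high control tunicamycin 10 µg/mL final, low control DMSO vehicle only; Schedule: 6 h compound exposure at 37 °C, 5% CO2; Evaluation: percent activation relative to tunicamycin reference.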
hiPSC survival: enhancers of human iPSC single-cell survival | 360,000 tested, 0.044% active | survival enhancement, % at 20 µM | hiPSC single-cell survival, ATPlite luminescence; 100% = ROCK inhibitor wells, 0% = DMSO | AID 602274; in the data active = survival enhancement above about 18%;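 also: cells exposed to compounds for 16 hours before the ATP read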
UPR CHOP act: apoptotic UPR (CHOP) activation | 330,000 tested, 0.34% active | CHO-CHOP luciferase reporter, luminescence; percent of tunicamycin response over DMSO baseline | activation, % at 10 µM | AID 449763;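 active = at 10 µM dose, activation of 40% or more, normalized to positive control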;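 also: 100% = tunicamycin at 10 µg/mL and 0% = DMSO alone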
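Evaluation: % reporter activation, DMSO baseline versus tunicamycin full activation; System: CHO-CHOP luciferase reporter cell line; Input: 500 cells/well; Incubation: 6 h compound treatment, 37 °C; Measured by: Steady-Glo luciferase luminescence; Dosing: one dose, 10 µM in 0.5% DMSO; Buffer or medium: F12 medium, 10% FBS; Benchmarks: positive tunicamycin 10 µg/mL, negative DMSO alone.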
An asterisk follows results filed as active; / = no result given.

SMILES | CHOP inh | Cardio protect | XBP1 UPR activ | hiPSC survival | UPR CHOP act
CCNC(=O)C1(C)CCCN1C(=O)c1c(F)cccc1F (stereo not given) | / | -1.3 | / | 0.0 | /
COc1cc(/C=N/O)ccc1OCc1ccc(C(=O)O)cc1 | 90.5* | -16.2 | -5.8 | -3.3 | -9.8
O=C(CCSc1nc(-c2ccco2)cc(C(F)(F)F)n1)N1CCN(c2ccccn2)CC1 | 88.3* | 11.2 | -5.4 | -2.2 | -4.0
Nc1[nH]n2c(=O)c3c(nc2c1N=Nc1ccc(Cl)cc1)CCCC3 | 77.6* | 35.0 | -2.0 | 7.1 | 1.2
COc1cc(NC(=O)CN2C(=O)COc3ccc(S(=O)(=O)N4CCCC4)cc32)cc(OC)c1 | / | -2.6 | -4.0 | 0.6 | -0.2
COC(=O)c1sc(NC(=O)c2cc(-c3ccccc3)nc3ccccc23)c(C#N)c1C | 75.5* | -34.5 | 0.2 | 0.1 | 8.4
CCOc1ccccc1NC(=O)c1cc(C(=O)c2cc(Br)ccc2O)coc1=N | 72.1* | -15.3 | -3.1 | -1.0 | 0.4
Cc1ccc(C(O)c2ncc(-c3ccc(F)cc3)[nH]2)cc1F (stereo not given) | / | -23.9 | / | 5.4 | /
O=C(Cn1[nH]c(=O)c2ccccc2c1=O)OCC(=O)c1ccccc1 | / | 44.4 | 0.0 | -0.2 | 3.0
O=C(N/N=C/c1ccc(Cl)cc1Cl)c1n[nH]c2c1CCCC2 | 14.4 | 16.3 | 5.0 | -1.4 | 8.1
COc1ccc(C2c3c(-c4ccccc4O)n[nH]c3C(=O)N2Cc2ccco2)cc1OC (stereo not given) | 8.8 | 8.5 | 6.6 | 0.6 | -0.8
O=C1C(Cl)=C(Nc2ccc3cn[nH]c3c2)C(=O)c2ccccc21 | 106.6* | -18.9 | / | 15.0 | /
O=C(Nc1ccc(F)cc1)c1cnc(-c2ccccc2)nc1-c1ccccc1 | 81.2* | -2.9 | 5.4 | -2.1 | 1.3
CCC(C)Nc1nc(-c2cccc(OC)c2O)nc2ccccc12 (stereo not given) | 69.2 | -40.1 | 2.9 | 2.1 | 0.6
COc1ccc(Oc2nc(SC)nc3ccccc23)cc1 | 82.0* | -13.3 | -3.0 | -0.2 | -1.9
CCn1c2ccccc2c2cc(NC(=O)c3coc(=O)c(Br)c3)ccc21 | 30.4 | 8.3 | 73.3* | -0.7 | 99.5*
O=C(COc1cccc(Cl)c1)N/N=C\c1cc2ccccc2nc1Cl | 77.6* | -4.6 | 3.8 | -1.9 | 1.0
CCCCCc1c(CC)ncn1CCc1ccccc1OC | / | / | / | -1.0 | /
CC(=O)N1CCN(C(=O)c2cccc(NS(=O)(=O)c3ccc(Br)cc3)c2)CC1 | / | 0.7 | -1.1 | 0.0 | 1.6
COc1ccc(-c2nc3ccc(C)cn3c2CC(C)(C)C)cc1OC | / | -3.3 | / | -0.6 | /
NC(=O)C1CC2(C1)CC(C(N)=O)C2 (stereo not given) | / | 7.6 | / | -0.6 | /
Cc1cccc(CSCCNC(=O)COc2ccc(Cl)cc2)c1 | 87.2* | -3.3 | -4.0 | 1.6 | -2.0
NC(=O)c1cc(Br)cc2c3c([nH]c12)CCCC3 | 84.8* | -3.6 | 3.2 | 3.0 | -2.6
O=[N+]([O-])c1ccccc1NCCNS(=O)(=O)c1ccc(Cl)cc1 | 29.4 | 10.7 | -2.4 | 2.6 | -0.5
Cn1c(=O)c2ncn(CC(=O)Nc3cccc(-c4nc5ccccc5s4)c3)c2n(C)c1=O | 81.6* | -4.1 | 17.3 | -0.5 | 5.6
SMILES | CHOP inh | Cardio protect | XBP1 UPR activ | hiPSC survival | UPR CHOP act
Cc1ccccc1OCC(=O)NNC(=O)Cn1[nH]c(=O)c2ccccc2c1=O | / | 52.8* | -1.4 | 1.8 | 0.7
CC(C)CNC(=O)C1(C)CCCN1C(=O)c1c(Cl)cccc1Cl (stereo not given) | / | 0.8 | / | -3.1 | /
CCNC(=O)c1cc2c(c(-c3cccc(-c4ccccc4F)c3)n1)[C@@H](CCO)N(C(=O)CC)C2 | / | / | / | -0.5 | /
CC(C)(C)c1ccc(OCCCC(=O)NNC(=O)c2ccccc2O)cc1 | / | 52.5* | -1.0 | -0.4 | -0.6
O=C(NN=Cc1cc(=O)[nH]c(=O)[nH]1)c1ccncc1 | / | 1.3 | / | -0.4 | /
CC1CCN(CC(CS(=O)(=O)c2ccc([N+](=O)[O-])cc2)N2CCC(C)CC2)CC1 (stereo not given) | 71.0* | -16.5 | -4.6 | -0.7 | 33.6
Cc1c(O)ccc2c3c(c(=O)oc12)CCC(C)C3 (stereo not given) | 12.7 | 51.9* | 9.6 | -3.6 | -1.2
CC(=O)N(/N=C/c1cccc(C)c1)c1nc(-c2ccc(Br)cc2)cs1 | 95.2* | -16.9 | 0.2 | -1.2 | -0.5
CCOC(=O)c1cc(-c2ccccc2)n(CC(=O)Nc2ccc(OC)cc2)c1C | 74.8* | -6.8 | -2.9 | -1.8 | -1.8
COc1ccc(/C=N/NC(=O)c2nc(-c3ccccc3)n(-c3ccccc3)n2)cc1 | 33.5 | 3.4 | -1.8 | -0.9 | 3.6
CC1Cc2[nH]c(=S)[nH]c(=O)c2C(c2ccc(F)cc2)O1 (stereo not given) | / | / | / | 1.0 | /
CCNc1oc(-c2ccc(OC)cc2)nc1S(=O)(=O)c1ccc(Br)cc1 | 35.0 | -4.8 | -0.7 | -2.3 | 0.3
O=C(NNC(=O)C(c1ccccc1)c1ccccc1)c1ccccn1 | 42.3 | 50.6* | 1.0 | -2.5 | 2.0
Cc1[nH]c2ccccc2c1-c1nc(-c2ccc(Cl)cc2)nnc1-c1ccccc1 | 75.8* | / | 23.1 | / | 8.1
O=C(O)Cc1cn(Cc2cccc(Cl)c2)c2ccccc12 | 4.0 | 0.7 | 1.9 | -2.2 | -0.5
O=C(Cn1c(=O)sc2ccccc21)NCc1ccccn1 | 74.5* | -2.9 | 1.8 | 1.4 | 3.0
O=C(C#Cc1ccccc1)c1ccc([N+](=O)[O-])cc1 | 110.8* | -24.3 | -1.8 | -6.4 | 30.5
CCOP(=O)(OCC)c1nc(-c2cccc3ccccc23)oc1NCc1ccccc1 | 77.4* | -19.0 | 0.7 | -0.8 | -1.2
Nc1nc2ccccc2cc1C(=O)NCCCCc1ccccc1 | / | / | / | -0.3 | /
Cc1[nH]nc(N=CC2=C(O)CC(C)(C)CC2=O)c1-c1ccc(Cl)cc1 | 92.4* | 0.4 | 12.7 | -0.5 | 6.3
O=C(OCC(=O)c1c[nH]c2ccccc12)c1ccc([N+](=O)[O-])s1 | 38.0 | -12.7 | -0.8 | -2.5 | 1.1
CCOCCN1CCN(c2c(C)c(C)nc3cc(-c4cc(OC)cc(OC)c4)nn23)CC1 | -0.3 | 41.2 | 3.4 | -1.0 | -1.0
O=c1oc2ccccc2cc1-c1nc2ccccc2o1 | 0.7 | -5.8 | -0.8 | -2.2 | 3.5
Cc1cc(SCC(=O)OC/C(O)=C(\C#N)c2nc3ccccc3[nH]2)c(C)cc1Br | 70.5* | -14.9 | -1.0 | 0.4 | -0.2
CCOC(=O)N1CCN(S(=O)(=O)c2cc(OCC(=O)NC3CCCCC3)c(C)cc2Cl)CC1 | 74.8* | 2.7 | 2.3 | -3.7 | 2.4
